VIM-2 inh: VIM-2 metallo-beta-lactamase inhibitors, primary screen, biochemical, epi-absorbance readout, Pseudomonas aeruginosa enzyme; purified VIM-2, nitrocefin hydrolysis, epi-absorbance fluorescence; inhibition, % at 5.6 µM; 290,000 compounds, 0.89% hits; AID 1527, 2009;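 active = inhibition above the mean of all tested compounds plus 3 SD, cutoff set per screening run, cut at about 7.5% in these data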;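 also: red hydrolysis product quenches plate fluorescence so inhibitors raise well fluorescence; 0% = enzyme with DMSO and 100% = DMSO without enzyme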
IMP-1 inhibitor: IMP-1 metallo-beta-lactamase inhibitors, primary screen, biochemical, epi-absorbance readout, Pseudomonas aeruginosa enzyme; metallo-beta-lactamase IMP-1 (Pseudomonas aeruginosa); purified IMP-1, nitrocefin hydrolysis, epi-absorbance fluorescence; inhibition, % at 5.6 µM; 290,000 compounds, 0.45% hits; AID 1556, 2009;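 active = inhibition above the mean plus 3 SD of all compounds in the same screening run, cut at about 4.5% in these data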;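 also: 0% = IMP-1 with DMSO and 100% = DMSO wells lacking enzyme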
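System: purified IMP-1; amount: IMP-1 0.2 nM before substrate addition; compound: single dose, 5.6 µM; times: 25 °C, 15 min preincubation, 25 min reaction; signal: Epi-absorbance via hydrolysed-nitrocefin quenching of white-plate fluorescence, 480/530 nm, EDTA stop; benchmarks: DMSO with and without IMP-1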
core dimer inh: inhibitors of HCV core protein dimerization, primary screen, biochemical, TR-FRET, high-throughput | TR-FRET GST/Flag-core106 dimerization, 1536-well | inhibition, % at 5 µM | 300,000 compounds, 0.33% hits | AID 1899, 2009;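 active = inhibition above the mean of all tested compounds plus 3 SD, set per screening campaign, cut at about 45% in these data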
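System: GST-tagged and Flag-tagged HCV core protein residues 1-106 / Input: core106 proteins, GST 13.5 nM and Flag 17 nM / Buffer or medium: KF-containing HEPES buffer, pH 7.45, DTT, CHAPS, BSA / Probe or stimulus: Eu-anti-GST and XL665-anti-Flag labelled anti-tag antibodies / Schedule: 4 h, 22.5 °C incubation / Technique: TR-FRET 671 and 617 nm emission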
DNA FID counter: compounds displacing fluorescent DNA intercalator, primary screen, artefact control for HCV NS3 helicase inhibitor project, biochemical, FID fluorescence. 290,000 compounds, 0.17% hits. DNA fluorescent intercalator displacement. inhibition, % at 7.9 µM; in the data active = inhibition above about 37%;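 also: 0% = vehicle and 100% = reference compound; higher means more ethidium bromide displaced from hairpin DNA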
The depositor's hits bear a star; nt = not tested or not shown. A selection: hits, their analogues and other compounds. The true share with any hit is near 1.6%.

SMILES | VIM-2 inh | IMP-1 inhibitor | core dimer inh | DNA FID counter
O=C(/C=C\c1ccco1)c1ccc(NC(=O)c2ccco2)cc1 | 0 | -2 | 57* | -18
Cc1nc(N2N=C(c3ccc(Cl)cc3)CC2c2ccco2)sc1C(=O)N(C)C (configuration not stated) | 4 | -5 | 10 | -28
CCN(CCO)c1nc(SC)nc2c1sc1nc(-c3ccco3)c3c(c12)CCC3 | 1 | 12* | 80* | -23
O=C(CN1C(=O)/C(=C/c2cccc(Br)c2)SC1=S)NCCCN1CCOCC1 | -3 | 4.8* | 3 | 4
Cc1cccc2sc(N(CCCN(C)C)C(=O)c3ccc(C(=O)c4ccccc4)cc3)nc12 | -3 | -4 | -12 | 38*
COC(=O)N/N=C/c1ccc(-c2ccccc2Cl)o1 | -1 | 0 | -18 | -7
O=S(=O)(c1ccc(NC(=S)N/N=C/c2c3ccccc3cc3ccccc23)cc1)N1CCOCC1 | 0 | -2 | 56* | -4
Cc1cccc(CSc2ccc3nnc(-c4ccccn4)n3n2)c1 | 3 | -5 | -1 | -27
Cc1ccc2oc(-c3cccc(NC(=S)NC(=O)/C=C/c4ccco4)c3)nc2c1 | -4 | -4 | 57* | -14
O=C(Nc1ccc(-c2nc3ccccc3s2)c(OC(=O)c2ccccc2)c1)c1ccccc1 | -3 | -2 | 58* | -2
COc1cc(C2NCCc3c2[nH]c2ccccc32)ccc1OC(C)C (configuration not stated) | 1 | 2 | -3 | 37*
Cc1cccn2c(=O)c3cc(S(=O)(=O)c4ccccc4)c(=N)n(Cc4ccco4)c3nc12 | 0 | -1 | 26 | 0
CCOc1nc(Nc2ccc(OC)c(Cl)c2)nc(OCC)n1 | 10* | -4 | 4 | -11
Cn1cc(/C=C2\SC(=O)NC2=S)c2ccccc21 | 4 | 5.3* | -5 | 0
Cc1ccc(C(=O)Nc2ccc(Oc3cccc(C(F)(F)F)c3)nc2)cc1 | -2 | -4 | 1 | -1
COC(=O)c1sc(NC(=O)CSc2n[nH]c(N)n2)c(C(=O)OC)c1C | 10* | -3 | 8 | -6
C=CCn1c(SCC(C)=O)nc2sc3c(c2c1=O)CCC3 | 6 | -1 | 4 | -14
COC(=O)Cn1c(N)[n+](Cc2ccccc2)c2ccccc21 | nt | nt | -17 | nt
CN=C1NN=C(c2cc(C)n(-c3ccc(Cl)cc3)c2C)CS1 | -4 | -2 | 65* | -12
C#CCOCCOCCOCCNc1nc(N2CCN(C(=O)[C@H](Cc3ccc(O)cc3)n3cc([C@@H](N)C(C)CC)nn3)CC2)nc(N2CCN(C(=O)[C@H](CCCCN)n3cc([C@@H](N)CO)nn3)CC2)n1 (some centres not stated) | 1 | -2 | 8 | 44*
C/C(=N\N=C(/N)SC1CC(=O)N(c2ccc(Cl)c(Cl)c2)C1=O)c1cccs1 (configuration not stated) | 0 | -3 | 5 | 9
COC(=O)c1ccc(NS(=O)(=O)c2ccc(Cl)cc2)o1 | 1 | 2 | 8 | -28
O=C1NC[C@H](Cc2ccc(O)cc2)N(CCc2cccc3ccccc23)C1=O | nt | nt | 7 | nt
O=S(=O)(O)c1nc2ccccc2[nH]1 | 0 | -4 | -5 | 2
COc1ccc(-c2nc(NCCCN(C)C)c3ccccc3n2)cc1 | 7 | -4 | 7 | 79*
SMILES | VIM-2 inh | IMP-1 inhibitor | core dimer inh | DNA FID counter
Clc1ccc(CSc2snnc2-c2ccccc2)c(Cl)c1 | 0 | -3 | 5 | 0
O=C(/C=C/c1ccco1)NC(=S)Nc1nc(-c2ccc(Cl)cc2)cs1 | -5 | -2 | 12 | -1
COc1ccc2cc(C)c3nnc(SCC(=O)Nc4cc(OC)c(OC)cc4C(=O)O)n3c2c1 | 0 | -1 | -3 | -27
O=Cc1ccc(-n2cc(C=O)c3ccccc32)cc1 | 2 | -2 | 6 | 4
O=Cc1cc(N=Nc2ccccc2Cl)ccc1O | -4 | 9.7* | 22 | 30
O=C(O)CN1C(=O)/C(=C/c2ccc(SCc3ccccc3)o2)SC1=S | 4 | 4.7* | nt | -2
Cc1cc(C)c2nc(-c3ccccn3)cc(C(=O)N3CCCC3)c2c1 | -4 | -2 | 48* | -47
Cc1ccccc1-c1ccc(=O)n(CC(=O)Nc2ccc(S(=O)(=O)N(C)C)cc2)n1 | -7 | -3 | 4 | -25
COc1ccc(/C=N/Nc2nnc(-c3ncc[nH]3)c3ccccc23)cc1 | 0 | -1 | -12 | -5
O=C(CSc1ccsc1[N+](=O)[O-])N1CCN(c2ccccc2)CC1 | 0 | -2 | 19 | 4
COc1ccc(Nc2ncnc3ccccc23)c(OC)c1 | -5 | -2 | -1 | -9
O=C(NCc1ccco1)c1cnn2c(C(F)(F)F)cc(-c3cccs3)nc12 | 9.3* | -3 | 13 | 3
Cc1cc(/C=N/NC(=O)Cn2c3ccccc3c(=O)c3ccccc32)c(C)n1-c1ccccc1 | 2 | -3 | 62* | -6
CCOC(=O)c1[nH]c2ccc(OC)cc2c1NC(=O)c1ccccc1C(=O)O | -1 | -2 | -18 | 2
CCn1c(O)c(/C=C/C=C/C=Nc2ccccc2)sc1=S | -7 | -4 | 28 | -5
COC/C=C/C1=CC2=CC(=O)C(C)(OC(=O)c3ccco3)C(=O)C2=CO1 (configuration not stated) | nt | nt | 51* | nt
Cc1ccc(C2=Nc3ccccc3SC(c3cccc([N+](=O)[O-])c3)C2)cc1 (configuration not stated) | 1 | -1 | -3 | -2
Cc1snc(SCC(=O)c2ccc([N+](=O)[O-])cc2)c1C#N | 9.5* | -4 | nt | 3
Cc1nc2sc3c(=O)[nH]nnc3c2c(C)c1Br | 11* | 0 | 9 | -7
COc1ccc(N(CC(=O)Nc2cccc3ccccc23)S(C)(=O)=O)cc1 | 1 | 1 | 1 | -19
O=C(O)CC(CP(=O)(c1ccccc1)c1ccccc1)C(=O)O (configuration not stated) | -1 | -1 | -7 | 0
COc1ccccc1N1CCc2c(C)nc3c(OC)cccc3c21 | 12* | -2 | 3 | 1
Cc1ccc2nc(NC(=O)c3ccc(N4C(=O)CCC4=O)cc3)sc2c1 | -4 | -3 | 48* | 11
COc1cc2c(c(OC)c1O)C(=O)CO2 | 2 | 0 | 7 | 0
c1ccc(CSc2ccc3nnc(-c4ccccn4)n3n2)cc1 | 11* | -1 | 2 | -14
SMILES | VIM-2 inh | IMP-1 inhibitor | core dimer inh | DNA FID counter
N#Cc1c(NC(=O)CN2CCN(S(=O)(=O)c3ccc4c(c3)OCCO4)CC2)sc2c1CCC2 | -3 | -2 | 71* | -1
COCCn1c(C)cc(C(=O)COC(=O)c2ccccc2Br)c1C | 0 | 0 | 7 | -20
CC(=O)N1CCN(c2ccc(S(=O)(=O)NCCN(C(C)C)C(C)C)cc2[N+](=O)[O-])CC1 | -1 | -3 | -3 | 10
C#CCOCCOCCOCCNc1nc(N2CCN(C(=O)[C@H]([C@@H](C)CC)n3cc([C@@H](N)Cc4ccc(O)cc4)nn3)CC2)nc(N2CCN(C(=O)[C@H](CCCCN)n3cc([C@@H](N)CO)nn3)CC2)n1 | -3 | -3 | -5 | 58*
CC(=O)Nc1ccc(NC(=O)Cc2ccc(S(=O)(=O)N3CCCCC3)s2)cc1 | -3 | 2 | 60* | -9
CCOC(=O)c1ccsc1NC(=O)c1ccco1 | 9.1* | -1 | 12 | -14
